{
  "source": "ChEMBL document CHEMBL1671644",
  "about": "“Inhibition of human immunodeficiency virus type 1 infection by the candidate microbicide dapivirine, a nonnucleoside reverse transcriptase inhibitor” (Antimicrob Agents Chemother, 2009)",
  "key": {"[1]": {"tested_on": "Human immunodeficiency virus 1", "assay": "Antiviral activity against HIV-1 SM034 harboring NNTRI 188L mutant infected in human MT4 cells assessed as inhibition of viral replication relative to HIV-1 3B", "type": "functional", "outline": "(§1)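 MT-4 cells (3 x 10^4/well) infected with site-directed mutants or recombinant clinical isolates (200 TCID50/well) with drug, cultured 3 to 5 days. Viability read by MTT colorimetric antivirogram assay. IC50 by nonlinear regression; fold change = IC50 for the test isolate / IC50 for wild-type HIV-1 IIIB tested in parallel (mean or median).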"}, "[2]": {"tested_on": "Human immunodeficiency virus 1", "assay": "Antiviral activity against HIV-1 subtype B V022815 infected in human MT4 cells assessed as inhibition of viral replication relative to HIV-1 3B", "type": "functional", "outline": "(§2)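 Recombinant clinical HIV-1 isolates (200 TCID50/well) were tested in MT-4 cells (3 x 10^4/well) over 3–5 days, with an MTT viability read-out. IC50 was fitted by nonlinear regression. Fold change is the isolate IC50 divided by the HIV-1IIIB IC50, tested in parallel.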"}, "[3]": {"tested_on": "Human immunodeficiency virus 1", "assay": "Antiviral activity against HIV-1 subtype D V022818 infected in human MT4 cells assessed as inhibition of viral replication relative to HIV-1 3B", "type": "functional", "outline": "as §1"}, "[4]": {"tested_on": "Human immunodeficiency virus 1", "assay": "Antiviral activity against HIV-1 subtype CRF05_DF V022824 harboring NNRTI V106I mutant infected in human MT4 cells assessed as inhibition of viral replication relative to HIV-1 3B", "type": "functional", "outline": "as §1"}, "[5]": {"tested_on": "Human immunodeficiency virus 1", "assay": "Antiviral activity against HIV-1 subtype B V022809 infected in human MT4 cells assessed as inhibition of viral replication relative to HIV-1 3B", "type": "functional", "outline": "as §1"}, "[6]": {"tested_on": "Human immunodeficiency virus 1", "assay": "Antiviral activity against HIV-1 subtype D V022832 infected in human MT4 cells assessed as inhibition of viral replication relative to HIV-1 3B", "type": "functional", "outline": "as §1"}, "[7]": {"tested_on": "Human immunodeficiency virus 1", "assay": "Antiviral activity against HIV-1 subtype CRF01_AE V022821 infected in human MT4 cells assessed as inhibition of viral replication relative to HIV-1 3B", "type": "functional", "outline": "as §2"}, "[8]": {"tested_on": "Human immunodeficiency virus 1", "assay": "Antiviral activity against HIV-1 subtype CRF02_AG V022830 infected in human MT4 cells assessed as inhibition of viral replication relative to HIV-1 3B", "type": "functional", "outline": "as §1"}, "[9]": {"tested_on": "Human immunodeficiency virus 1", "assay": "Antiviral activity against HIV-1 SM007 harboring NNTRI 103N mutant infected in human MT4 cells assessed as inhibition of viral replication relative to HIV-1 3B", "type": "functional", "outline": "as §1"}, "[10]": {"tested_on": "Human immunodeficiency virus 1", "assay": "Antiviral activity against HIV-1 subtype C V022831 infected in human MT4 cells assessed as inhibition of viral replication relative to HIV-1 3B", "type": "functional", "outline": "as §1"}, "[11]": {"tested_on": "Human immunodeficiency virus 1", "assay": "Antiviral activity against HIV-1 SM058 harboring NNTRI 227L and 106A mutant infected in human MT4 cells assessed as inhibition of viral replication relative to HIV-1 3B", "type": "functional", "outline": "as §1"}, "[12]": {"tested_on": "Human immunodeficiency virus 1", "assay": "Antiviral activity against HIV-1 Bal infected in 2 hrs 1000 nM compound pretreated human ectocervical explant tissue assessed as prolonged inhibition of viral infection post compound removal measured after 2 days post compound removal", "type": "functional", "outline": "(§3)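 Ectocervical explants were exposed to drug (0.01–10 µM) for 2 or 24 h at 37°C and washed. They received HIV-1BaL (2 h) on day 0, 2, 4 or 6 after drug removal, with no drug present. Read-outs at 10 days post-exposure: explant p24 ELISA, tissue proviral DNA by qPCR, and p24 in migratory cell–PM-1 cocultures. Three donors (2 h) or two donors (24 h), triplicate.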"}, "[13]": {"tested_on": "Human immunodeficiency virus 1", "assay": "Antiviral activity against HIV-1 subtype CRF01_AE V022822 infected in human MT4 cells assessed as inhibition of viral replication relative to HIV-1 3B", "type": "functional", "outline": "as §1"}, "[14]": {"tested_on": "Human immunodeficiency virus 1", "assay": "Antiviral activity against HIV-1 SM030 harboring NNTRI 100I mutant infected in human MT4 cells assessed as inhibition of viral replication relative to HIV-1 3B", "type": "functional", "outline": "as §1"}, "[15]": {"tested_on": "Human immunodeficiency virus 1", "assay": "Antiviral activity against HIV-1 subtype CRF01_AE V022820 infected in human MT4 cells assessed as inhibition of viral replication relative to HIV-1 3B", "type": "functional", "outline": "as §1"}, "[16]": {"tested_on": "Human immunodeficiency virus 1", "assay": "Antiviral activity against HIV-1 SM002 harboring NNTRI 181C mutant infected in human MT4 cells assessed as inhibition of viral replication relative to HIV-1 3B", "type": "functional", "outline": "as §1"}, "[17]": {"tested_on": "Human immunodeficiency virus 1", "assay": "Antiviral activity against HIV-1 Bal infected in 2 hrs 10000 nM compound pretreated human ectocervical explant tissue assessed as prolonged inhibition of viral infection post compound removal measured after 4 days post compound removal", "type": "functional", "outline": "as §3"}, "[18]": {"assay": "Selectivity index, ratio of CC50 for human TZM-bl cells to IC50 for HIV-1 3B", "type": "functional", "outline": "(§4)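 Selectivity index is CC50/IC50, using values determined in the same time period. CC50 was measured by MTT for TZM-bl and PM-1 cells and by trypan blue exclusion after 14 days for macrophages. Both were fitted by nonlinear regression.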"}, "[19]": {"assay": "Selectivity index, ratio of CC50 for human TZM-bl cells to IC50 for HIV-1 Bal", "type": "functional", "outline": "as §4"}, "[20]": {"tested_on": "Human immunodeficiency virus 1", "assay": "Antiviral activity against HIV-1 SM052 harboring NNTRI 101E and 103N mutant infected in human MT4 cells assessed as inhibition of viral replication relative to HIV-1 3B", "type": "functional", "outline": "as §1"}, "[21]": {"tested_on": "Human immunodeficiency virus 1", "assay": "Antiviral activity against HIV-1 Bal infected in human PM1 cells assessed as inhibition of transmission of virus to premissive T cells at 100 nM"}, "[22]": {"tested_on": "Human immunodeficiency virus 1", "assay": "Antiviral activity against HIV-1 subtype B V022813 infected in human MT4 cells assessed as inhibition of viral replication relative to HIV-1 3B", "type": "functional", "outline": "as §1"}, "[23]": {"tested_on": "Human immunodeficiency virus 1", "assay": "Antiviral activity against HIV-1 Bal infected in human cervical tissue explants assessed as inhibition of dissemination of virus via migratory cells after 2 hrs in presence of 12.5% cervical mucus", "type": "functional, organism-based", "outline": "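Cervical explants were exposed to HIV-1BaL plus drug for 2 h in cervical mucus simulant or whole semen (final 12.5%), then washed. Migratory cells were cocultured with PM-1 indicator cells and infection read as p24 in coculture supernatant.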"}, "[24]": {"tested_on": "Human immunodeficiency virus 1", "assay": "Antiviral activity against HIV-1 subtype B V022811 infected in human MT4 cells assessed as inhibition of viral replication relative to HIV-1 3B", "type": "functional", "outline": "as §2"}, "[25]": {"tested_on": "Human immunodeficiency virus 1", "assay": "Antiviral activity against HIV-1 subtype B V022810 harboring NNRTI A98S andK101R mutant infected in human MT4 cells assessed as inhibition of viral replication relative to HIV-1 3B", "type": "functional", "outline": "as §1"}, "[26]": {"tested_on": "Human immunodeficiency virus 1", "assay": "Antiviral activity against HIV-1 Bal infected in human TZM-bl cells after 24 hrs by luciferase reporter gene assay in presence of 12.5% whole semen", "type": "functional, organism-based", "settings": "Human immunodeficiency virus 1, Bal", "outline": "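HIV-1 BaL (200 TCID50/ml) pretreated with whole semen (12.5% final), then added to overnight-cultured TZM-bl cells (5 x 10^4/well) pretreated 1 h with drug. After 24 h, cells lysed and luciferase read. IC50 versus drug-free control by nonlinear regression; effect of semen tested by ANOVA with Bonferroni and t tests.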"}, "[27]": {"tested_on": "Human immunodeficiency virus 1", "assay": "Antiviral activity against HIV-1 subtype O V029524 harboring NNRTI A98G, V179E and Y181C mutant infected in human MT4 cells assessed as inhibition of viral replication relative to HIV-1 3B", "type": "functional", "outline": "as §1"}},
  "note": "Activity calls are given as the source filed them. The calls are words filed in the database; no cut-off is given here.",
  "data": [
    {"compound": "Cc1cc(C)c(Nc2ccnc(Nc3ccc(C#N)cc3)n2)c(C)c1", "note": "[DAPIVIRINE]", "values": [
      {"measurement": "Ratio IC50", "setting": "[1]", "result": 47},
      {"measurement": "Ratio IC50", "setting": "[2]", "result": 2.2},
      {"measurement": "Ratio IC50", "setting": "[3]", "result": 1.4},
      {"measurement": "Ratio IC50", "setting": "[4]", "result": 0.7},
      {"measurement": "Ratio IC50", "setting": "[5]", "result": 1.5},
      {"measurement": "Ratio IC50", "setting": "[6]", "result": 0.7},
      {"measurement": "Ratio IC50", "setting": "[7]", "result": 1.7},
      {"measurement": "Ratio IC50", "setting": "[8]", "result": 1.6},
      {"measurement": "Ratio IC50", "setting": "[9]", "result": 5},
      {"measurement": "Ratio IC50", "setting": "[10]", "result": 0.8},
      {"measurement": "Ratio IC50", "setting": "[11]", "result": 8},
      {"measurement": "inhibition (INH)", "setting": "[12]", "result": 90, "unit": "%"},
      {"measurement": "Ratio IC50", "setting": "[13]", "result": 0.9},
      {"measurement": "Ratio IC50", "setting": "[14]", "result": 18},
      {"measurement": "Ratio IC50", "setting": "[15]", "result": 0.9},
      {"measurement": "Ratio IC50", "setting": "[16]", "result": 8},
      {"measurement": "inhibition (INH)", "setting": "[17]", "result": 90, "unit": "%"},
      {"measurement": "Selectivity Index", "setting": "[18]", "result": 20400},
      {"measurement": "Selectivity Index", "setting": "[19]", "result": 9273},
      {"measurement": "Ratio IC50", "setting": "[20]", "result": 17},
      {"measurement": "inhibition", "setting": "[21]", "result": "Active"},
      {"measurement": "Ratio IC50", "setting": "[22]", "result": 0.7},
      {"measurement": "inhibition", "setting": "[23]", "result": "Active"},
      {"measurement": "Ratio IC50", "setting": "[24]", "result": 3.1},
      {"measurement": "Ratio IC50", "setting": "[25]", "result": 1.6},
      {"measurement": "IC50", "setting": "[26]", "result": 1.75, "unit": "nM"},
      {"measurement": "IC90", "setting": "[26]", "result": 16.7, "unit": "nM"},
      {"measurement": "Ratio IC50", "setting": "[27]", "result": 150}
    ]}
  ]
}
